Bioassay records as filed in PubChem.
The list is not random: actives were taken first. Their share in the collection is about 1.8%.
NR2E3 ag-1 – NR2E3 agonists in two-hybrid cells, primary screen, cell-based, luminescence, CHO-S, Gal4-NCOR/VP16-NR2E3. Photoreceptor-specific nuclear receptor (Homo sapiens), Q9Y5X4. luciferase. inhibition of corepressor binding, % at 3.98 µM. 0.35% of 360,000 active. AID 602229, 2012;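 active = inhibition above the mean of all tested compounds plus 3 SD, cut at about 70% in these data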;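 note: higher means lower luciferase signal from less NR2E3 corepressor binding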
Target sequence (Q9Y5X4 whole entry, looked up, the tested form may be a part): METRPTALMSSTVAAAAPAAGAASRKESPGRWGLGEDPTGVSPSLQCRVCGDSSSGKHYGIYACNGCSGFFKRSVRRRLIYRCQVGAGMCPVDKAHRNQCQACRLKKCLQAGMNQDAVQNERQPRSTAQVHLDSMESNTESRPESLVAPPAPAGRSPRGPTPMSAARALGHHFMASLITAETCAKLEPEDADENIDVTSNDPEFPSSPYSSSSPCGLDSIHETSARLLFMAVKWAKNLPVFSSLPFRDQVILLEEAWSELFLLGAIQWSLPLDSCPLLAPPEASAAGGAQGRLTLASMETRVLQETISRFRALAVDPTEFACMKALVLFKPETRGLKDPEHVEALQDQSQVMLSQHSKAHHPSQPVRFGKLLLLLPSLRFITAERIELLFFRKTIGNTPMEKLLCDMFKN
Rev-erbA mod – modulators of Rev-erb alpha DNA binding, primary screen, biochemical, FITC-DNA, fluorescence polarization, uHTS; Nuclear receptor subfamily 1 group D member 1 (Homo sapiens), P20393; Rev-erbα–FITC-DNA binding, 90 min; activity, % at 10 µM; 0.79% of 370,000 active; AID 1259318, 2017;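 active = activity above about 14%, limit read from the data; passing the limit was not always enough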
GalR3 antag – GalR3 antagonists in HEK293 cells, primary screen, cell-based, fluorescence readout | inhibition, % at 3 µM | 0.44% of 360,000 active | Galanin receptor type 3 (Homo sapiens), O60755 | HEK293 GalR3-CNG cAMP membrane potential fluorescence; galR3 body fused to GalR1 C-terminus;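 active = inhibition above the screen-wide average plus 3 SD, cut at about 13% in these data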;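 note: forskolin and galanin both at EC90 stimulate the cells; cAMP rise reported by CNG channel membrane potential dye signal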
Target sequence (O60755 1-299 limits assumed): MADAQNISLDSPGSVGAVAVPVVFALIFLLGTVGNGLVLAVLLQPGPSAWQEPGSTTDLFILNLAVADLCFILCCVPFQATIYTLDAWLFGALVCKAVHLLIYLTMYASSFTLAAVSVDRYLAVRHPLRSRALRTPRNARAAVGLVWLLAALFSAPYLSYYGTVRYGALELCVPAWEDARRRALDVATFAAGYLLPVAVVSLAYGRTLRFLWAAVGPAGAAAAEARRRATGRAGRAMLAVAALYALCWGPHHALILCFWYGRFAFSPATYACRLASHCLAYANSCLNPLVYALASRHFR
NR2E3 ag-2 – inhibitors of NR2E3-RetCOR corepressor binding, primary screen, NR2E3 agonist project, biochemical, TR-FRET, GST-NR2E3, biotin-RetCOR; Photoreceptor-specific nuclear receptor (Homo sapiens), Q9Y5X4; 1536-well; inhibition of corepressor binding, % at 4.78 µM; 0.12% of 320,000 active;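 active = percent inhibition above the cutoff of mean plus 3 SD of all tested compounds, set per screening campaign, cut at about 20% in these data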
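System: GST-NR2E3 and biotin-RetCOR proteins; probe or stimulus: 7 nM biotin-RetCOR; doses: compound at 4.8 µM, single dose; schedule: Compound–protein incubation for 5 h at 4 °C; detection: time-resolved FRET; read-out: percent inhibition; controls: biotin wells as high control, 0.6% DMSO wells as low control; format: 1536-well plates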
PG9 Ab binder – binders of HIV-1 gp120 antibody PG9, primary screen, biochemical, TR-FRET; HIV-1 gp120 / PG9 antibody interaction; TR-FRET gp120-PG9 antibody binding; inhibition, % at 6.7 µM; 0.43% of 360,000 active; AID 624416, 2012; in the data active = inhibition above about 8.5%
NR2E3 ag confirm – NR2E3 agonists, confirmation, biochemical, TR-FRET | 39% of 360 active | activation (reported as inhibition), % at 3.98 µM | shares compounds with NR2E3 ag-2 | cell-free NR2E3 corepressor release, 5 h; in the data active = activation above about 20%
PPARg-NCOR2 ctr – agonists of PPARg-NCOR2 corepressor interaction, counter-screen for NR2E3 agonist project, biochemical, TR-FRET. shares compounds with NR2E3 ag-2. TR-FRET PPARg-NCOR2 coregulator interaction. inhibition, % at 3.98 µM. 45% of 360 active. AID 504787, 2011; in the data active = inhibition above about 20%
Each line names hits and unclear results; the compound was inactive in the other large screens (follow-up assays come after a bar, where shown).

N#CC1=C(N)SC(N)=C(C#N)C1c1ccoc1	NR2E3 ag-2 36.1 (no result: NR2E3 ag-1, Rev-erbA mod, GalR3 antag, PG9 Ab binder) | NR2E3 ag confirm 23.1 | PPARg-NCOR2 ctr 27.3
COC(=O)c1c(NC(=S)Nc2cc(OC)c(Cl)cc2OC)sc2c1CCCCC2	NR2E3 ag-2 19.8 | NR2E3 ag confirm inactive | PPARg-NCOR2 ctr inactive
CN(C)c1cc(C(F)(F)F)nc(-c2ccccn2)n1	none
CCOc1ccc(NC(=S)Nc2ccc3nsnc3c2)cc1	NR2E3 ag-2 31.4 | NR2E3 ag confirm inactive | PPARg-NCOR2 ctr inactive
COC(=O)Cn1c(=O)c2c(nc3n2CC(C)CN3Cc2ccccc2)n(C)c1=O (centres undefined)	none
CCOc1cccc(C2C(C(=O)c3ccc(C)o3)=C(O)C(=O)N2Cc2ccncc2)c1 (centres undefined)	NR2E3 ag-2 26.3 | NR2E3 ag confirm inactive | PPARg-NCOR2 ctr inactive
O=C(C1=C(O)C(=O)N(CCCn2ccnc2)C1c1ccc(F)cc1)c1ccco1 (centres undefined)	NR2E3 ag-2 36.2 | NR2E3 ag confirm inactive | PPARg-NCOR2 ctr inactive
CC1CN(C)C(C)C/C1=N\Oc1ccc([N+](=O)[O-])cc1 (centres undefined)	none
Cc1ccc(NC(=O)Nc2ccc3c(c2)[C@]2(CC(=O)N(CC(C)C)C2c2ccccc2)C(=O)N3C)cc1Cl (some centres undefined)	none (no result: NR2E3 ag-1, GalR3 antag, NR2E3 ag-2, PG9 Ab binder)
COCCCN1C(=O)C(O)=C(C(=O)c2ccco2)C1c1ccccc1 (centres undefined)	NR2E3 ag-2 21.6 | NR2E3 ag confirm inactive | PPARg-NCOR2 ctr inactive
COc1cccc(NC(=O)C2CCN(S(=O)(=O)c3ccc4c(c3)CC(C)N4C(C)=O)CC2)c1 (centres undefined)	none
C=CCn1c(NC(=O)c2ccccc2Cl)c(C#N)c2nc3ccccc3nc21	NR2E3 ag-2 38.3 | NR2E3 ag confirm inactive | PPARg-NCOR2 ctr 41.8
CCCCC1=CC2=C(c3ccco3)C(=O)C(C)(OC(=O)c3ccc(OC)cc3)C(=O)C2=CN1Cc1ccc2c(c1)OCO2 (centres undefined)	NR2E3 ag-2 23.0 (no result: Rev-erbA mod, GalR3 antag, PG9 Ab binder) | NR2E3 ag confirm inactive | PPARg-NCOR2 ctr inactive
CCCC[C@H](C(=O)N(CC)c1ccccc1)[C@@H](O)c1ccc(C(C)=O)cc1	none (no result: NR2E3 ag-1, GalR3 antag, NR2E3 ag-2, PG9 Ab binder)
CCc1nc(SCC#N)c(C#N)cc1C	none (no result: NR2E3 ag-1, Rev-erbA mod, GalR3 antag, PG9 Ab binder)
CC(C)N(C(=O)Nc1ccc2nsnc2c1)C(C)C	NR2E3 ag-2 38.2 (no result: NR2E3 ag-1) | NR2E3 ag confirm inactive | PPARg-NCOR2 ctr inactive
O=C(CN1C(=O)S/C(=C/C=C/c2ccccc2)C1=O)Nc1ccc(C(=O)O)cc1	none
CCOC(=O)[C@@]12CCC3=C1N(CCC3)C(=O)[C@H](CC(=O)NCCc1ccccc1OC)C2	none (no result: NR2E3 ag-1, GalR3 antag, NR2E3 ag-2, PG9 Ab binder)
Cc1ccccc1C(=O)Nc1ccc(C(=O)N2CCC[C@@H](O)c3cc(Cl)ccc32)c(C)c1	none (no result: NR2E3 ag-1, GalR3 antag, NR2E3 ag-2, PG9 Ab binder)
O=C(/C=C/c1ccco1)NC(=S)Nc1ccc(C(=O)O)cc1	NR2E3 ag-2 19.8 | NR2E3 ag confirm inactive | PPARg-NCOR2 ctr inactive
N#Cc1ccc(NC(=O)c2sc3cc(C(F)(F)F)cnc3c2-c2cccs2)cc1	none
COc1ccc(/C=N/NC(=O)C(=O)N2CCN(c3ccccc3OC)CC2)cc1	NR2E3 ag-2 30.1 | NR2E3 ag confirm inactive | PPARg-NCOR2 ctr inactive
O=c1oc2c(O)c(O)cc3c(=O)oc4c(O)c(O)cc1c4c23	NR2E3 ag-2 37.6 (no result: GalR3 antag, PG9 Ab binder) | NR2E3 ag confirm 33.9
CC(C)(C)c1ccc(S(=O)(=O)N2CCCC2C(=O)N2CCc3ccccc3C2)cc1 (centres undefined)	none (no result: NR2E3 ag-1, GalR3 antag, NR2E3 ag-2, PG9 Ab binder)
O=S1(=O)CC2c3ccccc3CN2CN1CCc1ccccc1 (centres undefined)	none (no result: NR2E3 ag-1, GalR3 antag, NR2E3 ag-2, PG9 Ab binder)
O=C(CSc1nnc(-c2cccs2)o1)c1ccc(F)cc1	none (no result: NR2E3 ag-1, GalR3 antag, NR2E3 ag-2, PG9 Ab binder)
CCOc1cc(/C=C2\C(=O)NN(c3ccccc3)C2=O)cc([N+](=O)[O-])c1O	none
CCCC(=O)N1CCC[C@]2(CC[C@@H](CCC#N)O2)C1	none (no result: NR2E3 ag-1, GalR3 antag, NR2E3 ag-2, PG9 Ab binder)
O=C(C1=C(O)C(=O)N(CCc2ccccc2)C1c1cccnc1)c1ccco1 (centres undefined)	NR2E3 ag-2 25.4 | NR2E3 ag confirm inactive | PPARg-NCOR2 ctr 23.1
O=c1[nH]c(Nc2ccccc2)cc2ccccc12	NR2E3 ag-2 27.3 | NR2E3 ag confirm inactive | PPARg-NCOR2 ctr inactive
CCn1c(=NC(=O)c2cccc(N3C(=O)CCC3=O)c2)sc2c(C)ccc(OC)c21	none
COc1ccc(NC(=O)CCNS(=O)(=O)c2cc(Br)ccc2Br)cc1S(N)(=O)=O	NR2E3 ag-2 23.4 | NR2E3 ag confirm inactive | PPARg-NCOR2 ctr inactive
COc1cc(/C=C2\SC(=Nc3ccc(O)cc3)NC2=O)cc(OC)c1O	none
COc1cccc(NC(=O)C2CCCN2C(=O)NCc2ccccc2)c1 (centres undefined)	none (no result: NR2E3 ag-1, GalR3 antag, NR2E3 ag-2, PG9 Ab binder)
CC1Cc2nc(SCC(=O)Nc3nccs3)n(C)c(=O)c2S1 (centres undefined)	NR2E3 ag-2 21.4 | NR2E3 ag confirm inactive | PPARg-NCOR2 ctr inactive
CCOC(=O)C1=C(c2ccccc2)O/C(=C(/C#N)C(F)(F)F)S1	none (no result: NR2E3 ag-1, Rev-erbA mod, GalR3 antag, PG9 Ab binder)
CC(C)(C)C(=O)CSc1nc2c(c(-c3cccs3)c1C#N)CCC2	NR2E3 ag-2 21.1 | NR2E3 ag confirm inactive | PPARg-NCOR2 ctr inactive
CCCCOC(=O)CSC1=C(C#N)C(c2ccccc2OCC)C(C#N)C(=O)N1 (centres undefined)	NR2E3 ag-2 21.8 (no result: Rev-erbA mod, GalR3 antag, PG9 Ab binder) | NR2E3 ag confirm inactive | PPARg-NCOR2 ctr 36.5
O=C(NN1C(=O)/C(=C/C=C/c2ccco2)SC1=S)c1ccncc1	NR2E3 ag-2 24.6 | NR2E3 ag confirm inactive | PPARg-NCOR2 ctr inactive
COc1ccc(NC(=S)Nc2ccc3nsnc3c2)cc1	NR2E3 ag-2 28.7 | NR2E3 ag confirm inactive | PPARg-NCOR2 ctr inactive
CN1C2=N[C@H](c3ccccc3Br)CC(=O)N2/C(=C\c2ccccc2)[C@@H]1c1ccccc1	none (no result: NR2E3 ag-1, GalR3 antag, NR2E3 ag-2, PG9 Ab binder)
COc1cccc(C(=O)Nc2ccc3ccccc3c2)c1	NR2E3 ag-2 29.8 | NR2E3 ag confirm inactive | PPARg-NCOR2 ctr inactive
